The source made the active and inactive calls. The calls are words filed in the database; no cut-off is given here.
Assays:
[1] = organism: Oryctolagus cuniculus; experiment: Inhibition of cap-independent HCV-IRES-induced translation in rabbit reticulocyte lysate at 500 nM after 1.5 hrs by luciferase reporter gene assay; assay type: functional
Outline: (§1)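 Capped bicistronic reporter mRNA: cap-dependent firefly luciferase first cistron, HCV IRES-driven Renilla second cistron. Transcribed in vitro with SP6 from the BamHI-linearised plasmid. 200 ng RNA translated in rabbit reticulocyte lysate with 70 mM KCl, 2 mM DTT, RNasin and compound in DMSO (5% v/v final), 30 °C for 1.5 h. Dual luciferase readout. Duplicates, 4 independent assays, mean IC50 by curve fit.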

[2] = system: HeLa; experiment: Antiproliferative activity against human HeLa cells up to 500 nM after 72 hrs by MTT assay; assay type: functional, cell-based
Outline: (§2)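 HeLa and SK-MEL2 grown in DMEM, Jurkat in RPMI 1640, each with 10% FBS and penicillin-streptomycin, at 37 °C and 5% CO2. Adherent cells seeded at 2000/well and left to recover overnight; Jurkat seeded at 5000/well with no recovery. Compound added in DMSO (0.1% final), then 72 h incubation and MTT readout.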

[3] = system: Jurkat; experiment: Antiproliferative activity against human Jurkat T cells up to 10^4 nM after 72 hrs by MTT assay; assay type: functional, cell-based; outline: as §2
[4] = system: SK-MEL-2; experiment: Antiproliferative activity against human SK-MEL-2 cells up to 10^4 nM after 72 hrs by MTT assay in presence of 10% FBS; assay type: functional, cell-based; outline: as §2
[5] = system: HeLa; experiment: Antiproliferative activity against human HeLa cells assessed as DNA synthesis level after 24 hrs by thymidine incorporation assay; assay type: functional, cell-based
Outline: (§3)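 Cells kept at 37 °C, 5% CO2 with penicillin-streptomycin and 10% FBS. Adherent lines seeded at 2000 cells/well and left to recover overnight; Jurkat seeded at 5000 cells/well with no recovery period. Compound added in DMSO (0.1% final, vehicle-only control) at 0.001–100 nM over 10 wells. DNA synthesis read out after 24 h. Mean IC50 from at least 3 independent assays.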

[6] = system: HaCaT; experiment: Antiproliferative activity against human HaCaT cells assessed as DNA synthesis level after 24 hrs by thymidine incorporation assay; assay type: functional, cell-based; outline: as §3
[7] = system: RKO; experiment: Antiproliferative activity against human RKO cells assessed as DNA synthesis level after 24 hrs by thymidine incorporation assay; assay type: functional, cell-based; outline: as §3
[8] = Antiproliferative activity against BAEC assessed as DNA synthesis level after 24 hrs by thymidine incorporation assay; conditions: Bos taurus; outline: as §3
[9] = system: Jurkat; experiment: Immunosuppressive activity in human Jurkat T cells assessed as inhibition of IL-2 transcription; assay type: functional, cell-based
[10] = system: SK-MEL-2; experiment: Antiproliferative activity against human SK-MEL-2 cells after 72 hrs by MTT assay in presence of 10% FBS; assay type: functional, cell-based; conditions: SK-MEL-2, 72 h; outline: as §2
[11] = system: HeLa; experiment: Antiproliferative activity against human HeLa cells after 72 hrs by MTT assay; assay type: functional, cell-based; outline: as §2
[12] = Binding affinity to eIF4A1/2 in rabbit reticulocyte lysate assessed as inhibition of cap-dependent translation after 1.5 hrs by dual luciferase reporter gene assay; design: species or system Oryctolagus cuniculus; outline: as §1
[13] = Half life in RPMI media at 10 uM by HPLC analysis; assay type: physicochemical
Outline: (§4)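 Compound added from DMSO stock to pre-heated RPMI 1640 (1.8 mL) plus 0.2 mL human AB male serum or FBS, or to 2 mL RPMI alone, at final 1 or 10 μM. Samples analysed by HPLC at pH 9.5 (formic acid/ammonia in acetonitrile/water), with conversion taken from the substrate/internal standard peak ratio. Run in triplicate; half-lives ± SD.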

[14] = Selectivity ratio of IC50 for MEF to IC50 for human SK-MEL-2 cells; assay type: cell-based; conditions: mouse (MEF) and human (SK-MEL-2 cells), MEF and SK-MEL-2 cells; read-out: Ratio IC50
[15] = system: MEF; experiment: Antiproliferative activity against MEF after 72 hrs by MTT assay; assay type: cell-based; conditions: Mus musculus
[16] = Selectivity ratio of IC50 for MEF to IC50 for human HeLa cells; assay type: cell-based; conditions: mouse (MEF) and human (HeLa cells), read-out: Ratio IC50
[17] = Half life in RPMI media at 10 uM by HPLC analysis in presence of fetal bovine serum; assay type: ADME; conditions: cattle; outline: as §4
[18] = Dissociation constant, pKa of the compound; assay type: physicochemical
[19] = Selectivity ratio of IC50 for MEF to IC50 for human Jurkat T cells; assay type: cell-based; conditions: mouse (MEF) and human (Jurkat T cells), read-out: Ratio IC50
[20] = system: SK-MEL-2; experiment: Selectivity ratio of IC50 for human SK-MEL-2 cells in presence of 10% FBS to IC50 for human SK-MEL-2 cells in presence of 5% FBS; assay type: functional
[21] = Half life in RPMI media at 10 uM by HPLC analysis in presence of human blood serum; assay type: ADME; outline: as §4
[22] = system: SK-MEL-2; experiment: Antiproliferative activity against human SK-MEL-2 cells after 72 hrs by MTT assay in presence of 5% FBS; assay type: functional, cell-based; conditions: SK-MEL-2, 72 h
Outline: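 SK-MEL2 grown with reduced serum (5% FBS) to slow proliferation. Compounds added in DMSO (0.1% final), followed by a 72 h MTT proliferation assay.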

[23] = organism: Oryctolagus cuniculus; experiment: Binding affinity to eIF4A1/2 in rabbit reticulocyte lysate assessed as inhibition of cap-dependent translation up to 500 nM after 1.5 hrs by dual luciferase reporter gene assay; outline: as §1
[24] = Antiproliferative activity against human Jurkat T cells assessed as DNA synthesis level after 24 hrs by thymidine incorporation assay; assay type: functional, cell-based; outline: as §3
[25] = Antiproliferative activity against human Jurkat T cells after 72 hrs by MTT assay; assay type: functional, cell-based; outline: as §2
[26] = system: SK-MEL-2; experiment: Selectivity ratio of IC50 for human SK-MEL-2 cells in presence of 5% FBS to IC50 for human SK-MEL-2 cells in presence of 10% FBS; assay type: functional

## CC(/C=C/CCCO)=C\[C@@H]1Cc2nc(cs2)CCCCC(=O)O[C@@H](C)C/C(C)=C/C#CC(=O)O1
[1]
  inhibition: inactive
[2]
  Activity: inactive
[3]
  Activity: inactive
[4]
  Activity: inactive

## CC(/C=C/CCCO)=C\[C@@H]1Cc2nc(cs2)[C@@H](C)C[C@@H](NC(=O)OC(C)(C)C)CC(=O)O[C@@H](C)C/C(C)=C/C#CC(=O)O1
[5]
  IC50: > 100 nM
[6]
  IC50: > 100 nM
[7]
  IC50: > 100 nM
[8]
  IC50: > 20 nM
[9]
  IC50: 340 nM

## COCCC/C=C/C(C)=C/[C@@H]1Cc2nc(cs2)[C@@H](C)C[C@@H](NC(=O)OC(C)(C)C)CC(=O)O[C@@H](C)C/C(C)=C/C=C\C(=O)O1
[9]
  IC50: > 1000 nM

## CC(/C=C/C(C)=C/[C@@H]1Cc2nc(cs2)CCCCC(=O)O[C@@H](C)C/C(C)=C/C#CC(=O)O1)=C\CN1CCOCC1
[1]
  inhibition: inactive
[2]
  Activity: inactive
[3]
  Activity: inactive
[10]
  IC50: > 5000 nM

## CC(/C=C/C(C)=C/[C@@H]1Cc2nc(cs2)CCCCC(=O)O[C@@H](C)C/C(C)=C/C=C\C(=O)O1)=C\CN1CCOCC1
[1]
  inhibition: inactive
[11]
  IC50: 430 nM
[12]
  IC50: 72.2 nM
[3]
  Activity: inactive
[13]
  t1/2: 0.89 h
[14]
  selectivity ratio: 5
[15]
  IC50: > 2000 nM
[10]
  IC50: 320 nM
[16]
  selectivity ratio: 5
[17]
  t1/2: 9.23 h
[18]
  pKa: 8.36
[19]
  selectivity ratio: 5
[20]
  Ratio IC50: 2
[21]
  t1/2: 17.8 h
[22]
  IC50: 157 nM

## COC/C=C/C=C/C(C)=C/[C@@H]1Cc2nc(cs2)CCCCC(=O)O[C@@H](C)C/C(C)=C/C=C\C(=O)O1
[1]
  inhibition: inactive
[2]
  Activity: inactive
[3]
  Activity: inactive
[10]
  IC50: > 5000 nM
[23]
  inhibition: inactive

## CC(/C=C/C(C)=C/[C@@H]1Cc2nc(cs2)[C@@H](C)C[C@@H](N)CC(=O)O[C@@H](C)C/C(C)=C/C=C\C(=O)O1)=C\CN(C)C [PATEAMINE A]
[5]
  IC50: 0.72 nM
[6]
  IC50: 0.42 nM
[7]
  IC50: 0.38 nM
[24]
  IC50: 0.6 nM
[8]
  IC50: 0.5 nM
[9]
  IC50: 4 nM

## CC(Br)=C[C@@H]1Cc2nc(cs2)CCCCC(=O)O[C@@H](C)C/C(C)=C/C=C\C(=O)O1
[1]
  inhibition: inactive
[2]
  Activity: inactive
[25]
  IC50: > 10000 nM
[10]
  IC50: > 10000 nM
[23]
  inhibition: inactive

## CC(/C=C/C(C)=C/[C@@H]1Cc2nc(cs2)[C@@H](C)C[C@@H](NC(=O)C(F)(F)F)CC(=O)O[C@@H](C)C/C(C)=C/C=C\C(=O)O1)=C\CN(C)C
[5]
  IC50: > 100 nM
[6]
  IC50: > 100 nM
[7]
  IC50: > 100 nM
[9]
  IC50: 300 nM

## CC(/C=C/CCCO)=C\[C@@H]1Cc2nc(cs2)[C@@H](C)C[C@@H](NC(=O)OC(C)(C)C)CC(=O)O[C@@H](C)C/C(C)=C/C=C\C(=O)O1
[9]
  IC50: > 1000 nM

## CC(/C=C/C(C)=C/[C@@H]1Cc2nc(cs2)CCCCC(=O)O[C@@H](C)C/C(C)=C/C=C\C(=O)O1)=C\CN1CCCC1
[1]
  inhibition: inactive
[11]
  IC50: 23 nM
[12]
  IC50: 54.8 nM
[13]
  t1/2: 3.87 h
[25]
  IC50: 25 nM
[26]
  Ratio IC50: 6
[14]
  selectivity ratio: 4
[15]
  IC50: > 100 nM
[10]
  IC50: 27 nM
[16]
  selectivity ratio: 4
[17]
  t1/2: 14.8 h
[18]
  pKa: 11
[19]
  selectivity ratio: 4
[21]
  t1/2: 11.7 h
[22]
  IC50: 154 nM

## COC/C=C/C=C/C(C)=C/[C@@H]1Cc2nc(cs2)CCCCC(=O)O[C@@H](C)C/C(C)=C/C#CC(=O)O1
[1]
  inhibition: inactive
[2]
  Activity: inactive
[3]
  Activity: inactive
[4]
  Activity: inactive

## COCCC/C=C/C(C)=C/[C@@H]1Cc2nc(cs2)CCCCC(=O)O[C@@H](C)C/C(C)=C/C#CC(=O)O1
[1]
  inhibition: inactive
[2]
  Activity: inactive
[25]
  IC50: > 10000 nM
[4]
  Activity: inactive
